# Hits are enriched below; roughly 12% of the tested compounds scored in any of these assays.
# WT yeast gro inh: growth inhibition of WT yeast, mitochondrial fusion screen | mitochondrial fusion phenotypic screen, WT strain | inhibition, % at 10 µM | 190,000 tested, 2.1% active | AID 1362; in the data active = inhibition above about 58%; tested in S. cerevisiae
# ROMK mod: modulators of human ROMK potassium channel. P48048. Tet-inducible ROMK, thallium flux fluorescence; actives lie on both sides. B-score at 10 µM. 130,000 tested, 2% active;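 active = signal ratio slope over the read window, or its plate-corrected B-score, at least 3 SD from the plate mean, either direction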;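 also: B-score of the F/F0 ratio slope over 7 to 12 s after thallium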
# Cl transport mod: KCC2 (human) Cl- transport modulation; 190,000 tested, 2.2% active; KCC2 cells, thallium flux FluoZin-2 fluorescence; Q9H2X9; B-score of Tl+ flux slope (higher = more flux/activation; lower = inhibition) at 10 µM;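 active = thallium flux slope and its plate-corrected score both differing from the plate sample mean at a set confidence after two filtering rounds, in either direction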;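 also: slope of fluorescence scaled to starting intensity during 10 to 20 s after thallium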
# Target sequence (Q9H2X9 whole entry, looked up): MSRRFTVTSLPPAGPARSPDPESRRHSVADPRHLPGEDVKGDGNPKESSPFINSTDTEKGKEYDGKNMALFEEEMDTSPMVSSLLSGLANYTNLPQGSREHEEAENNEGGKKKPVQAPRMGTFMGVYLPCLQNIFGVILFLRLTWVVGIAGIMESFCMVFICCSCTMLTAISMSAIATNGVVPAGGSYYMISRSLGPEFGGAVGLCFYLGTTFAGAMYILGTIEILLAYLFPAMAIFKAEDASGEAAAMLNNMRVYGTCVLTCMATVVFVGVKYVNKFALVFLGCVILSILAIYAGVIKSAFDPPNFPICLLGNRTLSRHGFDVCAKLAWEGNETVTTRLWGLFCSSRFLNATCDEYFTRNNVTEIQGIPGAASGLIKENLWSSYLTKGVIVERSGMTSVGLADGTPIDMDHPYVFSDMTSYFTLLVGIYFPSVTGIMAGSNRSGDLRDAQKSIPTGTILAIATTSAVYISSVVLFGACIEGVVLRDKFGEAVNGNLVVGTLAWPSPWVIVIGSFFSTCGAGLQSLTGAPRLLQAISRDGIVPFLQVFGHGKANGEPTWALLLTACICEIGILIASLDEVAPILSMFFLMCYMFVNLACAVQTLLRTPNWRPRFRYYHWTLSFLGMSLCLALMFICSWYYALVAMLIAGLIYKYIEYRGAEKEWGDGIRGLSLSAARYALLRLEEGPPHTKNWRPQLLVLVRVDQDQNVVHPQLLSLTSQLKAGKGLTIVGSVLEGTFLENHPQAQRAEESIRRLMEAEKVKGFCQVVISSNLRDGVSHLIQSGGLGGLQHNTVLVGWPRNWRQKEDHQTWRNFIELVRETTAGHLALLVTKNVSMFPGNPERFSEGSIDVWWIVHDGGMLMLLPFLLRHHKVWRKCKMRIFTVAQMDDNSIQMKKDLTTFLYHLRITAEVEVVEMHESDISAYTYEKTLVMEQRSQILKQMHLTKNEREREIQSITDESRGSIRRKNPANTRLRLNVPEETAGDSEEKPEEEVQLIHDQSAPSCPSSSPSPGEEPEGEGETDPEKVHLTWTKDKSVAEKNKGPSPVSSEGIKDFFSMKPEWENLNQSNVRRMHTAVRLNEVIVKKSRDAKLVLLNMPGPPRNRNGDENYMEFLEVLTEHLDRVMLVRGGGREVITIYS
# Diaphorase act: activates diaphorase or chemically reduces, flagging diaphorase assay artifacts. Diaphorase/resazurin coupled assay, resorufin fluorescence, 16 min; hits give high values; 1 = vehicle wells, 0 = NADH-free wells. activation factor at 20 µM. 190,000 tested, 0.005% active. AID 1229;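 active = diaphorase activity raised at least twofold by the compound at 20 µM; inactive = activation factor below 2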
#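 Material: Clostridium kluyveri diaphorase, purified enzyme; Quantity: enzyme 0.07 U/mL final; Medium: HEPES pH 7.4 buffer with MgCl2 and Tween 20; Dosing: single compound dose of 20 µM, 1% DMSO final; Schedule: 16 min reaction at room temperature; Measured by: red resorufin fluorescence at 544/590 nm excitation/emission.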
# L major viab: Leishmania major promastigote growth inhibition; 200,000 tested, 9% active; Leishmania major promastigotes, resazurin fluorescence viability; AID 1063; inhibition, % at 10 µM; in the data active = inhibition above about 50%;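 also: promastigotes grown with compound for 44 hours at 28 °C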
# Diaph inh CS: diaphorase inhibition or chemical oxidation counter-screen. AID 1217. inhibition, % at 20 µM. diaphorase resazurin-to-resorufin fluorescence, NADH, 16 min; bacterial (C. kluyveri) enzyme, not human. 190,000 tested, 0.69% active;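 active = primary screen inhibition at 20 µM above a set limit, cut at about 50% in these data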;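 also: plate controls were DMSO with full reaction for no effect and wells lacking NADH for full effect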
#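 Detection: fluorescence of resorufin formed from resazurin, Ex 544/Em 590 nm; test system: Clostridium kluyveri diaphorase enzyme; amount: 0.14 U/mL diaphorase, enzyme working solution; times: 16-min room-temperature incubation before reading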
# Numbers without * were called inactive; x = no result shown.
SMILES,WT yeast gro inh,ROMK mod,Cl transport mod,Diaphorase act,L major viab,Diaph inh CS
N#Cc1nc(Cc2cccc3ccccc23)oc1N1CCCCC1,39,-0.14,-6.1*,0.8,14,17
CCCC[C@@H]1CNC(=S)N1CCc1cccc(F)c1,65*,x,-0.07,0.9,1,10
N#C/C(=C\c1ccc(-c2ccccc2[N+](=O)[O-])o1)C(=O)N1CCOCC1,-13,-0.77,-0.39,0.7,6,27
CCc1ccc(OCC(=O)NC(NC(=S)Nc2ccc(Cl)cc2)C(Cl)(Cl)Cl)cc1 (configuration not stated),1,-0.25,1.5,1,61*,0
Nc1nc(SCc2ccc(Cl)cc2Cl)n[nH]1,-5,x,x,0.8,-4,18
CCOc1ccc(/C=C2/SC(=O)NC2=S)cc1,64,4.4*,69*,0.6,7,42
Cc1ccc(-c2n[nH]c(=S)n2Cc2ccccc2)cc1,0,-1.3,x,0.9,-1,13
O=C(NC12CC3CC(CC(C3)C1)C2)c1ccc(-c2ccc(Cl)cc2)o1,57,1.4,0.41,0.9,92*,8
COc1ccc(N2CCN(C(c3cc4cc(C)ccc4[nH]c3=O)c3nnnn3Cc3ccccc3)CC2)cc1 (configuration not stated),6,-0.62,0.042,0.8,99*,22
O=C(Cn1cc(C(F)(F)F)ccc1=O)N/N=C/c1cccc(Cl)c1Cl,1,0.057,-1.3,1,75*,-5
CCCCCC(/C=N/Nc1ccc(S(=O)(=O)N2CCOCC2)cc1[N+](=O)[O-])=C\c1ccccc1,11,0.38,0.02,0.9,-2,14
Cc1cccc(NC(=O)c2cc(Cl)nc3ccccc23)n1,x,-0.59,0.82,x,x,x
CN(C)CC/C=C1/c2ccccc2Sc2c(O)cc(Cl)cc21,5,-0.94,0.51,0.8,98*,25
CN(CC(=O)Nc1ccc(S(N)(=O)=O)cc1)c1ccccc1,-11,-0.2,1.3,1,1,5
CC(=O)N1CCN(c2ccc(NC(=O)c3ccc(C(C)(C)C)cc3)cc2)CC1,-21,-0.062,-0.47,0.9,97*,12
O=C(CNc1cc(S(=O)(=O)N2CCCC2)ccc1OCC(F)(F)F)Nc1cccc(C(F)(F)F)c1,-2,x,0.56,0.7,95*,30
CCN(CC)c1ccc(/C=N/NC(=O)c2cccc(S(=O)(=O)N3CCOCC3)c2)cc1,-56,x,0.19,0.8,73*,25
O=C(Nc1nc(-c2ccccn2)cs1)c1ccc([N+](=O)[O-])o1,x,x,0.31,x,x,x
Cc1ccc(C(c2nnnn2CC2CCCO2)N2CCN(C)CC2)cc1 (configuration not stated),16,-0.56,0.6,0.9,-4,9
COc1ccc(C)cc1NC(=O)C(Sc1nnc(Nc2cc(C)ccc2OC)s1)c1ccccc1 (configuration not stated),1,1.4,-2.6,0.8,24,17
CC(=O)OCC(=O)N1N=C(c2ccc3ccccc3c2)CC1c1ccccc1 (configuration not stated),68*,-0.068,0.58,1,86*,1
O=C(c1ccc2c3c(cccc13)CC2)C1CCCN(Cc2ccccn2)C1 (configuration not stated),22,-0.42,-0.98,0.8,64*,22
CC(=O)N1CCCN(Cc2cn(-c3cc(C)ccc3C)nc2-c2ccccc2)CC1,1,0.044,-1.6,0.9,-6,6
CC(C)Nc1nc(NC(C)C)nc(N(C#N)CCOc2ccc(Cl)cc2Cl)n1,56,-1.7,x,0.8,81*,19
O=C(C1CCCO1)N1CCN(C(=S)Nc2ccc(F)c(Cl)c2)CC1 (configuration not stated),-15,x,-0.05,1.1,-5,-11
Cc1c(/C=C/C(=O)c2ccccc2)cnn1C,12,-0.61,-0.34,1.1,4,-10
COC(=O)c1ccc(NC(=S)N2CCN(Cc3ccccc3OC)CC2)cc1,15,0.41,-2.1,0.9,-3,13
O=C(COC(=O)CNS(=O)(=O)c1c(Cl)cccc1Cl)Nc1cccnc1Cl,-2,0.5,-0.077,0.9,-6,9
CN(C)c1ccc(C(=O)Nc2nc3c(s2)CCCC3)cc1,22,x,-0.76,0.8,98*,21

# From PubChem
